According to ChEMBL document CHEMBL1629564, “Mechanisms accounting for fluoroquinolone resistance in Escherichia coli clinical isolates” (2009):
≈ marks a conversion by molar mass, not a printed value.

What was measured:
Escherichia coli [1] = test: Antimicrobial activity against Escherichia coli K-12 harboring gyrA L83, Y87 and parC I80, G84 mutant gene by agar dilution method; assay type: functional
Escherichia coli [2] = test: Antimicrobial activity against Escherichia coli harboring gyrA L83, Y87, parC I80, G84 and parE A458 mutant gene by agar dilution method
Escherichia coli [3] = test: Antimicrobial activity against Escherichia coli […] harboring gyrA L83, N87, parC I80, K84 and parE D460 mutant gene by agar dilution method; assay type: functional, K-12
Summary of the method: (§1)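 Clinical E. coli isolates, with topoisomerase QRDR genotype (gyrA, gyrB, parC, parE) found by PCR sequencing. MICs for ciprofloxacin, gatifloxacin, levofloxacin and norfloxacin were measured by CLSI agar dilution using a modified dilution scheme. Where the agar dilution MIC was <1 μg/ml, the value came from at least two Etest measurements.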

Escherichia coli [4] = test: Antimicrobial activity against Escherichia coli K-12 harboring gyrA L83, Y87 and parC K84 mutant gene by agar dilution method; assay type: functional
Escherichia coli [5] = test: Antimicrobial activity against […] harboring gyrA L83, N87, gyrB T471 and parC I80, G84 mutant gene by agar dilution method; assay type: functional, K-12; summary of the method: as §1
Escherichia coli [6] = test: Antimicrobial activity against Escherichia coli K-12 harboring gyrA L83, N87 and parC K84 mutant gene by agar dilution method; assay type: functional
Escherichia coli [7] = test: Antimicrobial activity against Escherichia coli K-12 harboring gyrA L83, Y87 and parC I80 mutant gene by agar dilution method; assay type: functional
Escherichia coli [8] = test: Antimicrobial activity against Escherichia coli K-12 harboring by agar dilution method; assay type: functional
Escherichia coli [9] = test: Antimicrobial activity against Escherichia coli K-12 harboring gyrA A83 mutant gene by agar dilution method; assay type: functional
Escherichia coli [10] = test: Antimicrobial activity against Escherichia coli […] harboring gyrA L83, Y87, parC I80 and parE A458 mutant gene by agar dilution method; assay type: functional, K-12; summary of the method: as §1
Escherichia coli [11] = test: Antimicrobial activity against […] harboring gyrA L83, N87, parC I80 and parE […] mutant gene by agar dilution method; assay type: functional, K-12; summary of the method: as §1
Escherichia coli [12] = test: Antimicrobial activity against Escherichia coli K-12 harboring gyrA L83, N87 and parC I80 mutant gene by agar dilution method; assay type: functional
Escherichia coli [13] = test: Antimicrobial activity against Escherichia coli K-12 harboring gyrA L83, Y87 mutant gene by agar dilution method; assay type: functional
Escherichia coli [14] = test: Antimicrobial activity against Escherichia coli K-12 harboring gyrA L83, N87 and parC I80, G84 mutant gene by agar dilution method; assay type: functional
Escherichia coli [15] = test: Antimicrobial activity against Escherichia coli K-12 harboring gyrA L83, N87 mutant gene by agar dilution method; assay type: functional
Escherichia coli [16] = test: Antimicrobial activity against Escherichia coli […] harboring gyrA L83, N87, parC I80 and parE M464 mutant gene by agar dilution method; assay type: functional, K-12; summary of the method: as §1

O=C(O)c1cn(C2CC2)c2cc(N3CCNCC3)c(F)cc2c1=O [CIPROFLOXACIN]
MIC (Escherichia coli [1]): 40 µg/mL (≈ 121 µM) | MIC (Escherichia coli [2]): 300 µg/mL (≈ 905 µM) | MIC (Escherichia coli [3]): 200 µg/mL (≈ 604 µM) | MIC (Escherichia coli [4]): 500 µg/mL (≈ 1510 µM)

COc1c(N2CCNC(C)C2)c(F)cc2c(=O)c(C(=O)O)cn(C3CC3)c12 (stereo unspecified) [GATIFLOXACIN]
MIC (Escherichia coli [5]): 20 µg/mL (≈ 53.3 µM) | MIC (Escherichia coli [6]): 30 µg/mL (≈ 79.9 µM) | MIC (Escherichia coli [7]): 10 µg/mL (≈ 26.6 µM) | MIC (Escherichia coli [8]): 0.007 µg/mL (≈ 0.0186 µM) | MIC (Escherichia coli [1]): 10 µg/mL (≈ 26.6 µM) | MIC (Escherichia coli [9]): 0.094 µg/mL (≈ 0.25 µM) | MIC (Escherichia coli [10]): 20 µg/mL (≈ 53.3 µM) | MIC (Escherichia coli [11]): 10 µg/mL (≈ 26.6 µM) | MIC (Escherichia coli [2]): 30 µg/mL (≈ 79.9 µM) | MIC (Escherichia coli [3]): 20 µg/mL (≈ 53.3 µM) | MIC (Escherichia coli [12]): 10 µg/mL (≈ 26.6 µM) | MIC (Escherichia coli [13]): 0.5 µg/mL (≈ 1.33 µM) | MIC (Escherichia coli [14]): 10 µg/mL (≈ 26.6 µM) | MIC (Escherichia coli [4]): 30 µg/mL (≈ 79.9 µM) | MIC (Escherichia coli [15]): 10 µg/mL (≈ 26.6 µM) | MIC (Escherichia coli [16]): 20 µg/mL (≈ 53.3 µM)

C[C@H]1COc2c(N3CCN(C)CC3)c(F)cc3c(=O)c(C(=O)O)cn1c23.C[C@H]1COc2c(N3CCN(C)CC3)c(F)cc3c(=O)c(C(=O)O)cn1c23.O [LEVOFLOXACIN]
MIC (Escherichia coli [5]): 30 µg/mL | MIC (Escherichia coli [6]): 50 µg/mL | MIC (Escherichia coli [7]): 10 µg/mL | MIC (Escherichia coli [1]): 50 µg/mL | MIC (Escherichia coli [9]): 0.168 µg/mL | MIC (Escherichia coli [10]): 50 µg/mL | MIC (Escherichia coli [11]): 20 µg/mL | MIC (Escherichia coli [2]): 200 µg/mL | MIC (Escherichia coli [3]): 50 µg/mL | MIC (Escherichia coli [12]): 8 µg/mL | MIC (Escherichia coli [13]): 2 µg/mL | MIC (Escherichia coli [14]): 50 µg/mL | MIC (Escherichia coli [4]): 50 µg/mL | MIC (Escherichia coli [15]): 10 µg/mL | MIC (Escherichia coli [16]): 50 µg/mL

CCn1cc(C(=O)O)c(=O)c2cc(F)c(N3CCNCC3)cc21 [NORFLOXACIN]
MIC (Escherichia coli [5]): 200 µg/mL (≈ 626 µM) | MIC (Escherichia coli [6]): 200 µg/mL (≈ 626 µM) | MIC (Escherichia coli [7]): 50 µg/mL (≈ 157 µM) | MIC (Escherichia coli [8]): 0.023 µg/mL (≈ 0.072 µM) | MIC (Escherichia coli [1]): 100 µg/mL (≈ 313 µM) | MIC (Escherichia coli [9]): 0.194 µg/mL (≈ 0.608 µM) | MIC (Escherichia coli [10]): 300 µg/mL (≈ 939 µM) | MIC (Escherichia coli [11]): 50 µg/mL (≈ 157 µM) | MIC (Escherichia coli [2]): 1000 µg/mL (≈ 3130 µM) | MIC (Escherichia coli [3]): 400 µg/mL (≈ 1250 µM) | MIC (Escherichia coli [12]): 10 µg/mL (≈ 31.3 µM) | MIC (Escherichia coli [13]): 8 µg/mL (≈ 25.1 µM) | MIC (Escherichia coli [14]): 200 µg/mL (≈ 626 µM) | MIC (Escherichia coli [4]): 1000 µg/mL (≈ 3130 µM) | MIC (Escherichia coli [15]): 10 µg/mL (≈ 31.3 µM) | MIC (Escherichia coli [16]): 400 µg/mL (≈ 1250 µM)
